Bioassay records deposited in PubChem BioAssay by several laboratories.
TRPML3 agonist = agonists of human TRPML3 channel; Q8TDD5; HEK293 TRPML3-YFP, Fluo-8 calcium fluorescence; 100% = the carbachol control signal; activation, % at 3 µM; actives 0.29% (n = 220,000);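 active means activation above its plate's cutoff, the mean activation of the plate's test wells plus 3 SD, cut at about 12% in these data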;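 further: 0% = DMSO only wells and 100% = carbachol wells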
Target sequence (Q8TDD5 whole entry, looked up): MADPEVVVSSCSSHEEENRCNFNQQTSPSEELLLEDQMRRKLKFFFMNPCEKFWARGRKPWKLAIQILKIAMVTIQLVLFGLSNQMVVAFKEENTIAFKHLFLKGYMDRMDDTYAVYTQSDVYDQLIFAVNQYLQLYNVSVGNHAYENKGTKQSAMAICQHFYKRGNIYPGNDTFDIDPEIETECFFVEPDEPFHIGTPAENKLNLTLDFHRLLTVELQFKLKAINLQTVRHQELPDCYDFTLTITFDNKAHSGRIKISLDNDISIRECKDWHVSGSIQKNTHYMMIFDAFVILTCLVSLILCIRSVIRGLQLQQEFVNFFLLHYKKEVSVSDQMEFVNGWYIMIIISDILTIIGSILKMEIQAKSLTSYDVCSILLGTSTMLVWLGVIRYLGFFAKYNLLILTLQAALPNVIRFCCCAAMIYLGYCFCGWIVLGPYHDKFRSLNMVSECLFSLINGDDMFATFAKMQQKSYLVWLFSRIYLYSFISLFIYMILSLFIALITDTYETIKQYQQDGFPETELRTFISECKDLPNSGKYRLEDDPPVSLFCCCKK
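Test system: TRPML3-YFP stable HEK293 cells. Doses: single point at 3 µM. Incubation: dye loading 1 h 37 °C then 30 min ambient, 125 s read. Signal: Fluo-8 calcium dye fluorescence, ex 470-495, em 515-575 nm. Measure: percent activation from peak-to-basal fluorescence ratio, scaled between DMSO and carbachol.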
zfTRPN1 agonist = agonists of zebrafish TRPN1 channel. HEK293 zebrafish TRPN1-YFP, Fluo-8 calcium fluorescence; 100% = response to 87 µM carbachol. activation, % at 3 µM. actives 0.18% (n = 220,000). AID 1424;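 active means activation above its plate's cutoff, the mean activation of test wells on that plate plus 3 SD, cut at about 19% in these data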;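 further: 0% = DMSO alone and 100% = 87 µM carbachol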
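Material – zebrafish TRPN1-YFP in HEK293 cells · Doses – 3 µM single point · Schedule – dye 1 h 37 °C plus 30 min RT · Signal – Fluo-8 calcium fluorescence, excitation 470-495 nm, emission 515-575 nm · Read-out – % activation versus carbachol response · Control set – carbachol high, DMSO low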
VIM-2 inh = inhibitors of Pseudomonas aeruginosa VIM-2 metallo-beta-lactamase; purified VIM-2, nitrocefin hydrolysis, epi-absorbance fluorescence; inhibition, % at 5.6 µM; actives 0.89% (n = 290,000);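 active means inhibition above the mean of all tested compounds plus 3 SD, cutoff set per screening run, cut at about 7.5% in these data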;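 further: red hydrolysis product quenches plate fluorescence so inhibitors raise well fluorescence; 0% = enzyme with DMSO and 100% = DMSO without enzyme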
CRFR2-BP ag = CRF-BP/CRF-R2 complex agonism. HEK293 CRF-R2/CRF-BP, calcium dye fluorescence (FLIPR); percent of saturating CRF peptide response. activation, % at 13.2 µM. actives 0.46% (n = 350,000). AID 588473;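 active means activation of at least 50%, plus an integration ratio under a set limit after plate pattern correction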;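 further: plate controls were neutral control wells without compound for no effect and CRF at EC100 for full effect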
CRFR2-BP antag = antagonists of CRF-binding protein/CRF-R2 receptor complex; actives 0.59% (n = 350,000); HEK293 CRF-R2/CRF-BP, CRF-induced calcium fluorescence; inhibition, % at 11.8 µM;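 active means inhibition of the ligand-induced calcium signal above about 50% at the single tested concentration, limit read from the data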
IMP-1 inhibitor = blocks Pseudomonas aeruginosa IMP-1 metallo-beta-lactamase; inhibition, % at 5.6 µM; purified IMP-1, nitrocefin hydrolysis, epi-absorbance fluorescence; actives 0.45% (n = 290,000);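 active means inhibition above the mean plus 3 SD of all compounds in the same screening run, cut at about 4.5% in these data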;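 further: 0% = IMP-1 with DMSO and 100% = DMSO wells lacking enzyme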
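System: purified recombinant IMP-1 beta-lactamase. Medium: Zinc- and detergent-supplemented HEPES buffer, pH 7.1. Compound: one 5.6 µM dose […]. Schedule: 15 min preincubation plus 25 min reaction at 25 °C. Technique: Epi-absorbance fluorescence, 480 nm excitation, 530 nm emission.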
An asterisk follows results filed as active; . = not tested or not shown. Hits are enriched below; roughly 2.1% of the tested compounds scored in any of these assays.

SMILES | TRPML3 agonist | zfTRPN1 agonist | VIM-2 inh | CRFR2-BP ag | CRFR2-BP antag | IMP-1 inhibitor
COc1ccc(Cl)cc1C(=O)NNC(=S)NC(=O)c1ccc(F)c(F)c1 | . | . | -2 | 142* | 62* | -5
NC(N)=N/N=C/c1cc([N+](=O)[O-])ccc1O | 1 | 2 | -3 | -3 | 33 | -1
CCOC(=O)c1c(CC(C)C)csc1N | 0 | -1 | -1 | -3 | 55* | -1
Cc1cc(N2CCN(c3nc4ccccc4s3)CC2)n2ncnc2n1 | 4 | 10 | 8.2* | -1 | 23 | -1
CCc1nc(Nc2cccc(O)c2)c2oc3ccccc3c2n1 | . | . | 0 | 0 | -1 | -5
CC(C)N1CC=C2C(C#N)=C(N)C(C#N)(C#N)[C@H](c3ccoc3)[C@H]2C1 | 2 | 2 | 2 | . | . | -1
O=C(CCSc1ccc(Br)cc1)Nc1cccnc1 | 1 | 0 | -1 | -1 | 110* | -1
O=C1c2cccc3c([N+](=O)[O-])ccc(c23)C(=O)N1c1nccs1 | -2 | -3 | 1 | 23 | 83* | 1
COc1cccc2c1C(=O)c1c(O)c3c(c(O)c1C2=O)C[C@@](O)(C(=O)CO)C[C@@H]3OC1CC(N)C(O)C(C)O1 (some centres undefined) | . | . | . | 74* | -124 | .
CCCN(CC(=O)Nc1ccccc1C)C(=O)c1cc2ccccc2oc1=O | . | . | . | 4 | -15 | .
O=C(Nc1cccnc1)c1ccc(-c2ccc(Cl)cc2)o1 | 1 | 2 | 0 | -1 | 57* | -2
CCCc1cc(C(=O)N(C)CC(=O)Nc2ccc(OCC)c(OCC)c2)sc1C | . | . | . | -5 | 2 | .
O=C(NCCc1ccc(F)cc1)c1cccc2c1C(=O)c1ccc(N3CCC(Cc4ccccc4)CC3)cc1S2(=O)=O | . | . | . | 174* | -177 | .
C=CCSC1=N/C(=C\c2ccc3c(c2)OCO3)C(=O)S1 | 0 | 1 | -2 | 1 | -2 | -1
O=C(Cc1ccccc1)Nn1c(O)c(/C=C2\C=Nc3ccccc32)sc1=S | 5 | 10 | -1 | 67* | -119 | -3
O=C1C(Cl)=C(NCCCO)C(=O)c2ccccc21 | 0 | -1 | 2 | -7 | 6 | 0
O=C(NCCO)c1c(O)c2cccc3c2n(c1=O)CC3 | 0 | 1 | 4 | 8 | 56* | -1
C=CCSC1=N/C(=C\c2cc(OCC)c(OC(C)=O)c([N+](=O)[O-])c2)C(=O)S1 | 1 | 1 | 0 | -1 | 53* | 1
Oc1c(Br)cc(Br)cc1CNc1cccc2cccnc12 | . | . | 3 | 2 | -11 | 16*
CCOc1ccc(S(=O)(=O)Nc2cc(SCC(=O)O)c(O)c3ccccc23)cc1 | . | . | 10* | -2 | 5 | 4
Cc1nn(-c2ccccc2)c(Cl)c1C(=O)NCCCCNC(=O)c1c(C)nn(-c2ccccc2)c1Cl | -1 | -2 | -2 | -1 | 9 | -4
Cc1ccc(NC(=O)C2CC(=O)N(C(C)C)C2)cc1Cl (centres undefined) | 1 | 1 | -2 | 2 | -6 | -3
Cc1ccc2c(CC(=O)NNC(=O)c3ccncc3)coc2c1 | . | . | . | -1 | 9 | .
Nc1c(Cl)ncnc1NCC(O)CO (centres undefined) | 0 | -1 | -2 | 1 | -3 | -2
O=C1NN(c2ccccc2)C(=O)/C1=C\c1ccccc1OCC(=O)N1CCOCC1 | 0 | 0 | -1 | 0 | -18 | 4.5*
COc1ccc2c3c(cccc13)C(=O)N(O)C2=O | 0 | -1 | 9.0* | 15 | -10 | -3
CC(=O)c1c(C)[nH]c(C(=O)CN2C(=O)NC(C)(c3ccc(C)cc3)C2=O)c1C (centres undefined) | 7 | 17 | -1 | 77* | -77 | -1
CCn1cnc2cc(NCc3ccc(Br)cc3)ccc21 | . | . | -2 | 52* | -60 | -4
CN1CCN(S(=O)(=O)c2cccc(C(=O)N(C)CC(=O)Nc3ccc(F)c(F)c3F)c2)CC1 | . | . | . | 0 | 8 | .
Cc1cccc(-c2nc(Nc3ccc(N4CCOCC4)cc3)c3ccccc3n2)c1 | 0 | 0 | -1 | 1 | -32 | -3
